Experimental data published in ChEMBL document CHEMBL2375243, “Synthesis and antioxidant properties of substituted 2-phenyl-1H-indoles” (Bioorg Med Chem Lett, 2013).
Activity calls are given as the source filed them. The rule behind the calls is not given here.

system: Liver; assay: Antioxidant activity in Wistar rat liver assessed as inhibition of Fe2+/ascorbate-induced lipid peroxidation at 0.1 mM after 1 hr by TBARS assay relative to control; assay type: functional, tissue-based
Procedure, shortened: (§1)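 Lipid peroxidation assay: MDA formation measured with thiobarbituric acid. Tested at 1 mM and 0.1 mM, melatonin as positive control. Values are % mean inhibition from at least triplicate analyses.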

SMILES | inhibition [%]
O=[N+]([O-])c1ccc(-c2cc3cc(F)cc(Cl)c3[nH]2)cc1 | 5
COc1ccc(-c2cc3cc(F)cc(Cl)c3[nH]2)cc1OC | 13
COc1ccc(-c2cc3cc(F)ccc3[nH]2)cc1F | 7
Nc1ccc(-c2cc3cc(Cl)ccc3[nH]2)cc1 | 30
Nc1ccc(-c2cc3cc(F)ccc3[nH]2)cc1 | 17
COc1ccc(-c2cc3ccccc3[nH]2)cc1 | 14
COc1cc(-c2cc3cc(F)ccc3[nH]2)cc(OC)c1OC | 10
COc1cc(-c2cc3ccccc3[nH]2)cc(OC)c1OC | 33
Nc1ccc(-c2cc3ccccc3[nH]2)cc1 | 13
COc1ccc(-c2cc3cc(F)ccc3[nH]2)cc1OC | 10
Nc1ccc(-c2cc3c(Cl)cccc3[nH]2)cc1 | 30
COc1ccc2[nH]cc(CCNC(C)=O)c2c1 | 45
Nc1ccc(-c2cc3cccc(F)c3[nH]2)cc1 | 26
COc1ccc2[nH]c(-c3ccc(N)cc3)cc2c1 | 33
Nc1ccc(-c2cc3ccc(Cl)cc3[nH]2)cc1 | 35
Nc1ccc(-c2cc3ccc(F)cc3[nH]2)cc1 | 22
COc1ccc(-c2cc3cc(F)cc(Cl)c3[nH]2)cc1 | 6
COc1ccc(-c2cc3ccccc3[nH]2)cc1OC | 13

system: Liver; assay: Antioxidant activity in Wistar rat liver assessed as inhibition of Fe2+/ascorbate-induced lipid peroxidation at 1 mM after 1 hr by TBARS assay relative to control; assay type: functional, tissue-based; procedure, shortened: as §1

SMILES | inhibition [%]
O=[N+]([O-])c1ccc(-c2cc3cc(F)cc(Cl)c3[nH]2)cc1 | 20
COc1ccc(-c2cc3cc(F)cc(Cl)c3[nH]2)cc1OC | 24
COc1ccc(-c2cc3cc(F)ccc3[nH]2)cc1F | 13
Nc1ccc(-c2cc3cc(Cl)ccc3[nH]2)cc1 | 31
Nc1ccc(-c2cc3cc(F)ccc3[nH]2)cc1 | 19
COc1ccc(-c2cc3ccccc3[nH]2)cc1 | 24
COc1cc(-c2cc3cc(F)ccc3[nH]2)cc(OC)c1OC | 19
COc1cc(-c2cc3ccccc3[nH]2)cc(OC)c1OC | 28
Nc1ccc(-c2cc3ccccc3[nH]2)cc1 | 26
COc1ccc(-c2cc3cc(F)ccc3[nH]2)cc1OC | 24
Nc1ccc(-c2cc3c(Cl)cccc3[nH]2)cc1 | 30
COc1ccc2[nH]cc(CCNC(C)=O)c2c1 | 85
Nc1ccc(-c2cc3cccc(F)c3[nH]2)cc1 | 30
COc1ccc2[nH]c(-c3ccc(N)cc3)cc2c1 | 42
Nc1ccc(-c2cc3ccc(Cl)cc3[nH]2)cc1 | 35
Nc1ccc(-c2cc3ccc(F)cc3[nH]2)cc1 | 35
COc1ccc(-c2cc3cc(F)cc(Cl)c3[nH]2)cc1 | 33
COc1ccc(-c2cc3ccccc3[nH]2)cc1OC | 27

system: not listed separately; assay: Antioxidant activity of the compound assessed as inhibition of xanthine-xanthine oxidase-mediated superoxide radical formation at 0.1 mM after 3 mins by NBT reduction assay relative to control; assay type: functional
Procedure, shortened: (§2)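 Superoxide anion generated by xanthine/xanthine oxidase and detected spectrophotometrically by nitroblue tetrazolium reduction. Test concentrations 1 mM and 0.1 mM, melatonin as positive control. Values are % mean inhibition from at least triplicate determinations.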

SMILES | inhibition
O=[N+]([O-])c1ccc(-c2cc3cc(F)cc(Cl)c3[nH]2)cc1 | inactive
COc1ccc(-c2cc3cc(F)cc(Cl)c3[nH]2)cc1OC | inactive
COc1ccc(-c2cc3cc(F)ccc3[nH]2)cc1F | inactive
Nc1ccc(-c2cc3cc(Cl)ccc3[nH]2)cc1 | inactive
Nc1ccc(-c2cc3cc(F)ccc3[nH]2)cc1 | 20%
COc1ccc(-c2cc3ccccc3[nH]2)cc1 | 12%
COc1cc(-c2cc3cc(F)ccc3[nH]2)cc(OC)c1OC | 9%
COc1cc(-c2cc3ccccc3[nH]2)cc(OC)c1OC | 13%
Nc1ccc(-c2cc3ccccc3[nH]2)cc1 | 16%
COc1ccc(-c2cc3cc(F)ccc3[nH]2)cc1OC | inactive
Nc1ccc(-c2cc3c(Cl)cccc3[nH]2)cc1 | inactive
COc1ccc2[nH]cc(CCNC(C)=O)c2c1 | 19%
Nc1ccc(-c2cc3cccc(F)c3[nH]2)cc1 | 15%
COc1ccc2[nH]c(-c3ccc(N)cc3)cc2c1 | 14%
Nc1ccc(-c2cc3ccc(Cl)cc3[nH]2)cc1 | 17%
Nc1ccc(-c2cc3ccc(F)cc3[nH]2)cc1 | 35%
COc1ccc(-c2cc3cc(F)cc(Cl)c3[nH]2)cc1 | inactive
COc1ccc(-c2cc3ccccc3[nH]2)cc1OC | 12%

system: not listed separately; assay: Antioxidant activity of the compound assessed as inhibition of xanthine-xanthine oxidase-mediated superoxide radical formation at 1 mM after 3 mins by NBT reduction assay relative to control; assay type: functional; procedure, shortened: as §2

SMILES | inhibition
O=[N+]([O-])c1ccc(-c2cc3cc(F)cc(Cl)c3[nH]2)cc1 | 39%
COc1ccc(-c2cc3cc(F)cc(Cl)c3[nH]2)cc1OC | 39%
COc1ccc(-c2cc3cc(F)ccc3[nH]2)cc1F | inactive
Nc1ccc(-c2cc3cc(Cl)ccc3[nH]2)cc1 | 22%
Nc1ccc(-c2cc3cc(F)ccc3[nH]2)cc1 | 35%
COc1ccc(-c2cc3ccccc3[nH]2)cc1 | 43%
COc1cc(-c2cc3cc(F)ccc3[nH]2)cc(OC)c1OC | 50%
COc1cc(-c2cc3ccccc3[nH]2)cc(OC)c1OC | 42%
Nc1ccc(-c2cc3ccccc3[nH]2)cc1 | 30%
COc1ccc(-c2cc3cc(F)ccc3[nH]2)cc1OC | 51%
Nc1ccc(-c2cc3c(Cl)cccc3[nH]2)cc1 | 18%
COc1ccc2[nH]cc(CCNC(C)=O)c2c1 | 75%
Nc1ccc(-c2cc3cccc(F)c3[nH]2)cc1 | 23%
COc1ccc2[nH]c(-c3ccc(N)cc3)cc2c1 | 35%
Nc1ccc(-c2cc3ccc(Cl)cc3[nH]2)cc1 | 20%
Nc1ccc(-c2cc3ccc(F)cc3[nH]2)cc1 | 81%
COc1ccc(-c2cc3cc(F)cc(Cl)c3[nH]2)cc1 | 32%
COc1ccc(-c2cc3ccccc3[nH]2)cc1OC | 70%

system: Radical scavenging activity; assay: Antioxidant activity of the compound assessed as DPPH free radical scavenging activity at 0.1 mM after 30 mins by spectrophotometric analysis relative to control; assay type: functional
Procedure, shortened: (§3)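 Free-radical scavenging measured as bleaching of the stable radical DPPH at 517 nm. Tested at 1 mM and 0.1 mM, melatonin as positive control. Results are % mean inhibition, average of at least triplicate analyses.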

SMILES | inhibition
O=[N+]([O-])c1ccc(-c2cc3cc(F)cc(Cl)c3[nH]2)cc1 | inactive
COc1ccc(-c2cc3cc(F)cc(Cl)c3[nH]2)cc1OC | inactive
COc1ccc(-c2cc3cc(F)ccc3[nH]2)cc1F | inactive
Nc1ccc(-c2cc3cc(Cl)ccc3[nH]2)cc1 | 23%
Nc1ccc(-c2cc3cc(F)ccc3[nH]2)cc1 | 18%
COc1ccc(-c2cc3ccccc3[nH]2)cc1 | 6%
COc1cc(-c2cc3cc(F)ccc3[nH]2)cc(OC)c1OC | 3%
COc1cc(-c2cc3ccccc3[nH]2)cc(OC)c1OC | 9%
Nc1ccc(-c2cc3ccccc3[nH]2)cc1 | 43%
COc1ccc(-c2cc3cc(F)ccc3[nH]2)cc1OC | 2%
Nc1ccc(-c2cc3c(Cl)cccc3[nH]2)cc1 | 44%
COc1ccc2[nH]cc(CCNC(C)=O)c2c1 | 81%
Nc1ccc(-c2cc3cccc(F)c3[nH]2)cc1 | 43%
COc1ccc2[nH]c(-c3ccc(N)cc3)cc2c1 | 69%
Nc1ccc(-c2cc3ccc(Cl)cc3[nH]2)cc1 | 50%
Nc1ccc(-c2cc3ccc(F)cc3[nH]2)cc1 | 65%
COc1ccc(-c2cc3cc(F)cc(Cl)c3[nH]2)cc1 | inactive
COc1ccc(-c2cc3ccccc3[nH]2)cc1OC | 12%

system: Radical scavenging activity; assay: Antioxidant activity of the compound assessed as DPPH free radical scavenging activity at 1 mM after 30 mins by spectrophotometric analysis relative to control; assay type: functional; procedure, shortened: as §3

SMILES | inhibition
O=[N+]([O-])c1ccc(-c2cc3cc(F)cc(Cl)c3[nH]2)cc1 | 5%
COc1ccc(-c2cc3cc(F)cc(Cl)c3[nH]2)cc1OC | 10%
COc1ccc(-c2cc3cc(F)ccc3[nH]2)cc1F | inactive
Nc1ccc(-c2cc3cc(Cl)ccc3[nH]2)cc1 | 70%
Nc1ccc(-c2cc3cc(F)ccc3[nH]2)cc1 | 28%
COc1ccc(-c2cc3ccccc3[nH]2)cc1 | 38%
COc1cc(-c2cc3cc(F)ccc3[nH]2)cc(OC)c1OC | 23%
COc1cc(-c2cc3ccccc3[nH]2)cc(OC)c1OC | 35%
Nc1ccc(-c2cc3ccccc3[nH]2)cc1 | 74%
COc1ccc(-c2cc3cc(F)ccc3[nH]2)cc1OC | 21%
Nc1ccc(-c2cc3c(Cl)cccc3[nH]2)cc1 | 69%
COc1ccc2[nH]cc(CCNC(C)=O)c2c1 | 98%
Nc1ccc(-c2cc3cccc(F)c3[nH]2)cc1 | 77%
COc1ccc2[nH]c(-c3ccc(N)cc3)cc2c1 | 85%
Nc1ccc(-c2cc3ccc(Cl)cc3[nH]2)cc1 | 77%
Nc1ccc(-c2cc3ccc(F)cc3[nH]2)cc1 | 80%
COc1ccc(-c2cc3cc(F)cc(Cl)c3[nH]2)cc1 | inactive
COc1ccc(-c2cc3ccccc3[nH]2)cc1OC | 44%
